The results in this text go back to ChEMBL document CHEMBL2074314, “Involvement of human organic anion transporting polypeptide OATP-B (SLC21A9) in pH-dependent transport across intestinal apical membrane” (J Pharmacol Exp Ther, 2003).

The target of series [1] is T1, OATP-B (SLCO2B1, OATP2B1) (Homo sapiens, UniProt O94956).
T1 sequence (O94956 whole entry): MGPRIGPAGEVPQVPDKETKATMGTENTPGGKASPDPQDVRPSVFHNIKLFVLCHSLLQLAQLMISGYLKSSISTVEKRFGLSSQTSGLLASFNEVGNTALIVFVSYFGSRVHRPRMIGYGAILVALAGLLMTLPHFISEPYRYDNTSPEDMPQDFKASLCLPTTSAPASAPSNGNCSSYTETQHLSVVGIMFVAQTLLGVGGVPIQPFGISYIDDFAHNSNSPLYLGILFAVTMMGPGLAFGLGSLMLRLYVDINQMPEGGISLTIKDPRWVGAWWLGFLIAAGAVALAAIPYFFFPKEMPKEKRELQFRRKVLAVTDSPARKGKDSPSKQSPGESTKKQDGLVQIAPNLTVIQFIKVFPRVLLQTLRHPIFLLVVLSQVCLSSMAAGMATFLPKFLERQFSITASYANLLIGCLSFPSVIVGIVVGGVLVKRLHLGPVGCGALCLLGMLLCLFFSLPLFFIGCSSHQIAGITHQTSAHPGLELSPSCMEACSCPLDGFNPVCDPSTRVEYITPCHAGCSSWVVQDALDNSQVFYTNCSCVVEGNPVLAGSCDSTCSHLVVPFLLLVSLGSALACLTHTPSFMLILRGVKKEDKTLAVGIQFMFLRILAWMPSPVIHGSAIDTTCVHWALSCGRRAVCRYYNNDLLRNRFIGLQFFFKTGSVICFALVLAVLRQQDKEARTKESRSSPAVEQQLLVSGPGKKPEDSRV
Nature of the series: in vitro. The conditions noted are these: HEK293 cells expressing OATP-B, probe E1S (0.00476 uM).

Series [2] deals with T2, Solute carrier organic anion transporter family member 2B1 (Homo sapiens, UniProt O94956).
T2 sequence (O94956 whole entry): T1 sequence (O94956 whole entry)
Nature of the series: TP_TRANSPORTER: uptake (pH 5.5) in OATP-B-expressing HEK293 cells. Format: functional, cell-based. The conditions noted are these: hek293, pH 5.5.

The target of series [3] is T1, OATP-B (SLCO2B1, OATP2B1). Kind of series: TP_TRANSPORTER: inhibition of E1S uptake (E1S: 0.00476 uM, lactic acid: 10000 uM) in OATP-B-expressing HEK293 cells. Format: functional, cell-based. More on the design: scale not given: the % may be the effect or the level left. The conditions noted are these: probe E1S (0.00476 uM), read-out: Activity. The essentials:
(§1)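 HEK293 cells transfected with pcDNA3/OATP-B or empty vector (mock) by calcium phosphate, harvested 40-48 h later and suspended. Preincubated 20 min at 37°C at pH 7.4, then [3H]estrone-3-sulfate (4.76 nM) uptake for 10 min at 37°C in MES-buffered medium, pH 5.5. Cells separated by silicone oil centrifugal filtration and counted by scintillation. Mock-corrected uptake given as % of no-inhibitor control; mean ± S.E.M., n=3 or 4.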

For series [4], the target named is T1, OATP-B (SLCO2B1, OATP2B1). Nature of the series: TP_TRANSPORTER: inhibition of E1S uptake (E1S: 0.00476 uM, oxalic acid: 10000 uM) in OATP-B-expressing HEK293 cells. More on the design: scale not given: the % may be the effect or the level left. Format: functional, cell-based. The conditions noted are these: probe E1S (0.00476 uM), read-out: Activity. In outline:
as §1

For series [5], the target named is T1, OATP-B (SLCO2B1, OATP2B1). Nature of the series: TP_TRANSPORTER: inhibition of E1S uptake (E1S: 0.00476 uM, benzoic acid: 10000 uM) in OATP-B-expressing HEK293 cells. Format: functional, cell-based. More on the design: scale not given: the % may be the effect or the level left. The conditions noted are these: probe E1S (0.00476 uM), read-out: Activity. The essentials: as §1

For series [6], the target named is T2, Solute carrier organic anion transporter family member 2B1. Kind of series: TP_TRANSPORTER: uptake (pH 7.4) in OATP-B-expressing HEK293 cells. The conditions noted are these: hek293, pH 7.4. It is filed as functional, cell-based.
Series [7] concerns the target T1, OATP-B (SLCO2B1, OATP2B1). Kind of series: in vitro. To be noted: HEK293 cells expressing OATP-B, probe E1S (0.00476 uM). The source holds these as a separate data set.
For series [8], the target named is T1, OATP-B (SLCO2B1, OATP2B1). Kind of series: TP_TRANSPORTER: inhibition of E1S uptake (E1S: 0.00476 uM, phthalic acid: 10000 uM) in OATP-B-expressing HEK293 cells. It is filed as functional, cell-based. More on the design: scale not given: the % may be the effect or the level left. To be noted: probe E1S (0.00476 uM), read-out: Activity. The essentials: as §1

Series [9] concerns the target T1, OATP-B (SLCO2B1, OATP2B1). Kind of series: TP_TRANSPORTER: inhibition of E1S uptake (E1S: 0.00476 uM, citric acid: 10000 uM) in OATP-B-expressing HEK293 cells. It is filed as functional, cell-based. More on the design: scale not given: the % may be the effect or the level left. The conditions noted are these: probe E1S (0.00476 uM), read-out: Activity. The essentials: as §1

As for `O=C(O)c1cccnc1` [NIACIN], the activity at 10000 uM in series [1] came out at 59.7%.

Turning to `CC[C@H](C)C(=O)O[C@H]1C[C@H](O)C=C2C=C[C@H](C)[C@H](CC[C@@H](O)C[C@@H](O)CC(=O)O)[C@H]21` [PRAVASTATIN], in series [2], the Activity entry was “substrate [+]”.

For the molecule `C[C@@H](O)C(=O)O` [D-LACTIC ACID], the activity at 10000 uM in series [3] amounted to 85.6%.

As for `O=C(O)C(=O)O` [OXALIC ACID], the activity at 10000 uM in series [4] was 83.9%.

In the case of `O=C(O)c1ccccc1` [BENZOIC ACID], the activity at 10000 uM in series [5] came to 56.1%.

In the case of `C[C@]12CC[C@@H]3c4ccc(OS(=O)(=O)O)cc4CC[C@H]3[C@@H]1CCC2=O` [ESTRONE SULFURIC ACID], the Activity result in [6] was “substrate [+]”.

`CC(=O)O` [ACETIC ACID] returned an activity at 10000 uM in series [7] of 86.1%.

Take `O=C(O)c1ccccc1C(=O)O` [PHTHALIC ACID]: in series [8], the activity at 10000 uM was found to be 42.7%.

For the molecule `O=C(O)CC(O)(CC(=O)O)C(=O)O` [CITRIC ACID], the activity at 10000 uM in series [9] came to 97.7%.
